TRPC6 activator: mouse TRPC6 channel activators, primary screen, cell-based, HEK293, membrane potential dye; B-score at 10 µM; HEK293-TRPC6 membrane potential dye fluorescence; stronger effect = higher value; hit rate 0.13% among 310,000; Short transient receptor potential channel 6 (Mus musculus), Q61143; AID 2550, 2010;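 active = B-score of the integrated fluorescence ratio above library mean plus 3 SD, and starting fluorescence ratio within library mean plus 5 SD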;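 also: higher score means more depolarization so channel activation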
TRPC6 inhibitor: mouse TRPC6 channel inhibitors, primary screen, cell-based, HEK293, membrane potential dye. hit rate 1.1% among 310,000. AID 2553, 2010. ACh-evoked depolarization; stronger effect = lower value. B-score at 10 µM;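 active = B-score under library mean minus 3 SD, initial fluorescence not abnormally high, positive integrated signal ratio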;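 also: B-score derived from integrated fluorescence ratio over the kinetic read; more negative B-score means stronger inhibition of depolarization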
TRPC4 agonist: activators of mouse TRPC4 channel, primary screen, Fluo4 calcium, HEK293 TRPC4beta/mu-opioid cells | Short transient receptor potential channel 4 (Mus musculus), Q9QUQ5 | Fluo4 calcium fluorescence; stronger effect = higher value | B-score at 10 µM | hit rate 0.49% among 310,000 | AID 2237, 2010;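 active = B-score above 5 SD of library B-scores, and initial fluorescence ratio not above library mean plus 5 SD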;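 also: positive B-score marks a calcium rise read as TRPC4 activation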
Target sequence (Q9QUQ5 whole entry, looked up): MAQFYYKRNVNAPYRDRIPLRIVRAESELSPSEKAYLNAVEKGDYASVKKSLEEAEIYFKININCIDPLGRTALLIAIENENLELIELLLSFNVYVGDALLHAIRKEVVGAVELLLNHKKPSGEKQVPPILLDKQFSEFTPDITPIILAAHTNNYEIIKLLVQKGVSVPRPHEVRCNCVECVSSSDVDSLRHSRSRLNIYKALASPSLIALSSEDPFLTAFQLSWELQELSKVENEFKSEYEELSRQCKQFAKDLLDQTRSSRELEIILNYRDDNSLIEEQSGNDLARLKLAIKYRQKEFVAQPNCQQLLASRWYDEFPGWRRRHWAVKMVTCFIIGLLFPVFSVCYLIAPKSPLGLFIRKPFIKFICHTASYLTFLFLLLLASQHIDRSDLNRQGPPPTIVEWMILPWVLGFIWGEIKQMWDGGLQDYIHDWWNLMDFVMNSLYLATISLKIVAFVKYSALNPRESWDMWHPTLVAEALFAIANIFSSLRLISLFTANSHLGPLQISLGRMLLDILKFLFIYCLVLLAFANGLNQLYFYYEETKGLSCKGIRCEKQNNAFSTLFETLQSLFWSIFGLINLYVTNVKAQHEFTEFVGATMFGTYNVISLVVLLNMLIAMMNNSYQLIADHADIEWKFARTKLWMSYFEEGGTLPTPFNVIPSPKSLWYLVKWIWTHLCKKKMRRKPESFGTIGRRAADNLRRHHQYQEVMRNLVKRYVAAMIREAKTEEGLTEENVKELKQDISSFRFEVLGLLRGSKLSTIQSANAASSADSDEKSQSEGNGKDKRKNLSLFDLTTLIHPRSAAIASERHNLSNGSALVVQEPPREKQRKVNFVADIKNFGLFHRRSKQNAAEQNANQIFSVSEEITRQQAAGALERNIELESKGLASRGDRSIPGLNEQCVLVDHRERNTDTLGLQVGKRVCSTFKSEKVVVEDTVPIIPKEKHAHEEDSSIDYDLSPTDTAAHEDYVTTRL
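Test system: HEK293 cells stably co-expressing mouse TRPC4beta and mu-opioid receptor | Schedule: Fluo4 dye loading 45 min at room temperature, 110 s recording | Measured by: Kinetic Fluo4 calcium fluorescence, 5 s baseline at 1 Hz | Evaluation: B score of integrated ratio | Controls: Buffer (low) and maximal DAMGO (high)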
TRPC4 block: inhibitors of mouse TRPC4 channel, primary screen, Fluo4 calcium, HEK293 TRPC4beta/mu-opioid cells | Short transient receptor potential channel 4 (Mus musculus), Q9QUQ5 | DAMGO-evoked Fluo4 calcium flux; stronger effect = lower value | B-score at 10 µM | hit rate 0.39% among 300,000;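 active = B-score over 3 SD under the library average, no early fluorescence shift, positive overall ratio signal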
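Assay system: TRPC4beta/mu-opioid receptor HEK293 cell line; compound dosing: single concentration per test compound; detection: Fluo4 Ca2+ flux fluorescence; evaluation: per-well B score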
TRPC4 PAM: positive allosteric modulators of TRPC4, primary screen, cell-based, mouse TRPC4beta, HEK293 mu-opioid, Fluo-4 calcium; Short transient receptor potential channel 4 (Mus musculus), Q9QUQ5; DAMGO EC20, Fluo-4 Ca2+ flux; stronger effect = higher value; B-score at 10 µM; hit rate 0.42% among 310,000; AID 2227, 2009;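 active = B-score of calcium response area above 5 SD of library B-scores, with initial fluorescence ratio within 5 SD of library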;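 also: B-score of integrated fluorescence ratio over time as area under calcium response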
TRPC4 spec 2: second selectivity test of TRPC6 inhibitors: effect on mouse TRPC4 | shares compounds with TRPC6 inhibitor | HEK293 TRPC4/MOR, membrane potential dye fluorescence; channel activated by saturating DAMGO dose | inhibition, % at 10 µM | hit rate 42% among 920 | AID 2776;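 active = compounds whose fluorescence signal differed from control wells by over 3 SD, either direction, in both duplicate plates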
TRPC4 spec: mouse TRPC4 modulation by TRPC6 hits, confirmation, selectivity assay for TRPC6 inhibitor project, cell-based, HEK293 TRPC4/mu-opioid, membrane potential dye | shares compounds with TRPC6 inhibitor | membrane potential fluorescence | activity change, negative = inhibition, % at 10 µM | hit rate 61% among 920;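 active = rise or fall in signal beyond 3 SD of buffer-only wells in both replicate plates, either sign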;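 also: integrated kinetic ratio of fluorescence range over baseline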
HEK293 MPD ctr 2-1: nonspecific membrane potential effects, parental HEK293, confirmation, counter-screen for TRPC6 inhibitor project, cell-based, second counter screen; shares compounds with TRPC6 inhibitor; parental HEK293 membrane potential dye fluorescence; maximal acetylcholine challenge after compound addition; signal change vs control, % at 10 µM; hit rate 31% among 920;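 active = membrane potential signal moving either way by over 3 SD of the maximum-effect control, in both duplicate plates, meaning non-specific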
HEK293 MPD ctr-1: membrane potential modulation in parental HEK293, confirmation, counter-screen for TRPC6 inhibitor project, cell-based. shares compounds with TRPC6 inhibitor. parental HEK293 membrane potential dye fluorescence. AID 2780, 2010. hit rate 60% among 920. membrane potential signal change, % at 10 µM;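 active = membrane potential signal shifting up or down by more than 3 SD of buffer-only wells, on both duplicate plates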
HEK293 MPD ctr-2: parental HEK293 membrane potential modulation, confirmation, counter-screen for TRPC6 modulator project, cell-based. shares compounds with TRPC6 inhibitor. membrane potential dye fluorescence. membrane potential signal change, % at 10 µM. hit rate 51% among 2,400. AID 488924, 2010;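 active = membrane potential signal moves up or down beyond 5 SD from buffer-only wells, on both duplicate plates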
HEK293 MPD ctr 2-2: second counter-screen for TRPC6 modulators: effect in parental HEK293 cells; shares compounds with TRPC6 inhibitor; membrane potential dye fluorescence; after compound, maximal acetylcholine stimulation; inhibition, % at 10 µM; hit rate 14% among 2,400; AID 488926;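 active = membrane potential signal drops by more than 5 SD from the mean control signal, in both duplicate plates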;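 also: plate controls were acetylcholine ECmax control wells for no effect and buffer only wells for full effect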
TRPC4/MOR mod: TRPC4 modulation by TRPC6 hit compounds, confirmation, selectivity assay for TRPC6 modulator project, cell-based, HEK293 TRPC4/mu-opioid, membrane potential dye, mouse; percent change from control (negative = decrease, positive = increase), % at 10 µM; shares compounds with TRPC6 inhibitor; membrane potential fluorescence; hit rate 69% among 2,400;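 active = membrane potential signal moved up or down beyond 5 SD of buffer control wells, in both duplicate plates, actives on both sides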;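 also: plate controls were assay buffer wells for no effect and DAMGO maximal-effect wells for full effect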
TRPC4/MOR inh 2: second selectivity test of TRPC6 modulators against mouse TRPC4; inhibition, % at 10 µM; shares compounds with TRPC6 inhibitor; HEK293 TRPC4/mu-opioid, membrane potential dye fluorescence; stimulated with maximal-effect DAMGO; hit rate 55% among 2,400;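 active = drop in membrane potential signal beyond 5 SD of the control wells in both duplicate plates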;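 also: TRPC4 counter screen for TRPC6 hits run under conditions tuned for TRPC6 not TRPC4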
TRPC6 inh conf: mouse TRPC6 channel inhibitors, confirmation, HEK293 cells, membrane potential dye, duplicate; shares compounds with TRPC6 inhibitor; ACh-evoked depolarization; inhibition, % at 10 µM; hit rate 43% among 3,300; AID 488960, 2010;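 active = fluorescence ratio falls more than 5 SD below the full-stimulation control mean, in both duplicate runs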;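 also: integrated fluorescence ratio of peak minus minimum over baseline after agonist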
TRPC6 act conf: mouse TRPC6 channel activators, confirmation, HEK293 cells, membrane potential dye, duplicate; activation, % at 10 µM; hit rate 11% among 2,800; shares compounds with TRPC6 inhibitor; HEK293-TRPC6 membrane potential dye fluorescence, FDSS;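 active = ratio signal rise beyond 5 SD above unstimulated control wells' mean, seen in both duplicate runs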;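 also: plate controls were buffer EC0 wells for no effect and acetylcholine ECmax response for full effect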
* marks the source's active call; other numbers are inactive results; i = inactive; nt = not tested or not shown. This is a sample that favours compounds with a hit; in the whole collection about 2.3% have one here.

SMILES	TRPC6 activator	TRPC6 inhibitor	TRPC4 agonist	TRPC4 block	TRPC4 PAM	TRPC4 spec 2	TRPC4 spec	HEK293 MPD ctr 2-1	HEK293 MPD ctr-1	TRPC6 inh conf	TRPC6 act conf	others
Cc1cccc(CCNCc2cc3cccc(C)c3[nH]c2=O)c1	i	-10*	i	i	i	15%*	-13%*	25%*	i	102%*	i
CN(C)c1cc(N)c2c(n1)CCC2 (tested in a mixture with another compound)	i	-6.4*	i	i	i	nt	nt	nt	nt	i	i	HEK293 MPD ctr-2=-271%*;HEK293 MPD ctr 2-2=i;TRPC4/MOR mod=-40%*;TRPC4/MOR inh 2=40%*
CCN(CC)C(=O)c1ccc(NC(=O)Nc2ccccc2F)cc1	i	i	i	i	i	nt	nt	nt	nt	nt	nt
CN1CCN(Cc2ccc3ccccc3c2)CC1	i	i	i	i	i	nt	nt	nt	nt	nt	nt
CCOc1cccc(=NC2CCCCC2)c2c(C)n(C)c(C)c12	i	-7.5*	i	i	i	50%*	6.9%*	-69%*	i	i	i
CCc1c(C)nc(N)nc1N1N=C1SCCOc1ccccc1	i	i	i	i	i	nt	nt	nt	nt	nt	nt
COc1ccc(/C=C/C(=O)NC(=S)N2C[C@H]3C[C@H](C2)c2cccc(=O)n2C3)cc1OC	i	i	i	i	i	nt	nt	nt	nt	nt	nt
O=C(c1ccc(C(F)(F)F)cc1)C1CCCN(C2CCSCC2)C1 (stereo not given)	i	-7.8*	i	i	i	i	15%*	i	8.5%*	i	nt
CN1CCN(CCC(C#N)(c2ccccc2)c2ccccc2)CC1	i	-7.2*	i	i	i	i	2.6%*	15%*	7.2%*	i	nt
CCC(CO)(C(=O)OC1C[N+]2(C)CCC1CC2)c1ccccc1 (stereo not given)	i	-11*	i	i	i	i	i	-30%*	i	97%*	i
O=[N+]([O-])c1ccc(N2CCCNCC2)c2ncccc12	i	-11*	138*	i	i	nt	nt	nt	nt	96%*	i	HEK293 MPD ctr-2=-444%*;HEK293 MPD ctr 2-2=110%*;TRPC4/MOR mod=-52%*;TRPC4/MOR inh 2=79%*
CCc1ccc(C(=O)C23CN4CN(CN(C4)C2)C3)cc1	i	i	i	i	i	nt	nt	nt	nt	nt	nt
C[N+]12CCC(CC1)C(C(O)(c1cccc(Cl)c1)c1cccc(Cl)c1)C2 (stereo not given)	i	i	i	i	i	nt	nt	nt	nt	nt	nt
Cc1cc(Cl)ccc1C(=O)C1CCCN(C2CCSCC2)C1 (stereo not given)	i	-5.8*	i	i	i	nt	nt	nt	nt	i	nt	HEK293 MPD ctr-2=174%*;HEK293 MPD ctr 2-2=i;TRPC4/MOR mod=32%*;TRPC4/MOR inh 2=i
Cc1ccccc1CCNCc1ccc(Br)cc1	i	i	i	i	i	nt	nt	nt	nt	nt	nt
Cc1cccc(CN2CCCC(C(=O)c3ccc(C(F)(F)F)cc3)C2)n1 (stereo not given)	i	i	i	i	i	nt	nt	nt	nt	nt	nt
C[N+]12CCC(CC1)C(OC(=O)C(O)(c1ccccc1)c1ccccc1)C2 (stereo not given)	i	-8.8*	i	i	i	i	i	8.0%*	i	81%*	i
Cc1ccc2cc(CNCCc3ccccc3C)c(=O)[nH]c2c1	i	-5.1*	i	i	i	nt	nt	nt	nt	46%*	i	HEK293 MPD ctr-2=i;HEK293 MPD ctr 2-2=i;TRPC4/MOR mod=i;TRPC4/MOR inh 2=78%*
CCC(=NCCCn1ccnc1)c1c(O)n(-c2ccc(OC)cc2)c(=O)[nH]c1=O	i	i	i	i	i	nt	nt	nt	nt	nt	nt
Cc1cccc(CCNCc2cc3cc(C)cc(C)c3[nH]c2=O)c1	i	-5.9*	i	i	i	nt	nt	nt	nt	82%*	i	HEK293 MPD ctr-2=i;HEK293 MPD ctr 2-2=65%*;TRPC4/MOR mod=-18%*;TRPC4/MOR inh 2=94%*
CCN(CC)CCCOC(=O)C(OC(C)C)(c1ccccc1)c1ccccc1	i	-9.1*	i	i	i	66%*	39%*	i	22%*	57%*	nt
Cc1cccc(CNCCc2c[nH]c3ccccc23)c1	i	i	i	i	i	nt	nt	nt	nt	nt	nt
CCOC(C(=O)OCCCN(CC)CC)(c1ccccc1)c1ccccc1	i	i	i	i	i	nt	nt	nt	nt	nt	nt
CCCCC(=O)N/N=C/c1c(O)n(-c2cccc3ccccc23)c(=O)[nH]c1=O	i	i	i	i	i	nt	nt	nt	nt	nt	nt
